Results as given in ChEMBL document CHEMBL1124581, “Synthesis and hypolipidemic and antidiabetogenic activities of beta,beta,beta',beta'-tetrasubstituted, long-chain dioic acids” (J Med Chem, 1989).

Key:
Rattus norvegicus [1] = assay: In vivo lipid synthesis as percent of nontreated control by incorporation of 3H20 into 3-beta-hydroxysterols in rat, at 0.1%(w/w) in diet for three days
Rattus norvegicus [2] = assay: In vivo percent inhibition of lipid synthesis, by incorporation of 3H20 into liver saponified fatty acids in rat, at 0.1%(w/w) in diet for three days; assay type: functional; conditions: values are per cent of control
In short: (§1)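 Rats fed for 3 consecutive days a carbohydrate-rich fat-free diet containing analogue (0.1% w/w for core-substituted series; 0.25% w/w for chain-length homologues). 10 mCi 3H2O given ip; liver taken 1 h later. 3H2O incorporation into liver saponified fatty acids and 3-β-hydroxysterols is expressed as % of untreated rats (untreated n = 3 or 4, mean ± SD).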

Rattus norvegicus [3] = species on record: Rattus norvegicus; assay: Percent of hypolipidemic activity in rats by evaluating the plasma cholesterol level at 0.1%(w/w) in diet for three days; assay type: functional
In short: (§2)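 Rats treated 3 days with 0.1% (w/w) analogue in diet. Plasma triacylglycerols and cholesterol (mg %) compared with untreated rats (mean ± SD, n = 3).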

Rattus norvegicus [4] = species on record: Rattus norvegicus; assay: Percent of hypolipidemic activity in rats by evaluating the plasma triacylglycerol level at 0.1%(w/w) in diet for three days; assay type: functional
In short: as §2

[5] = target: Peroxisomal bifunctional enzyme (Rattus norvegicus) (UniProt P07896); assay: Percent of liver peroxisomal enoyl-CoA hydratase activity in rats
Peroxisomal bifunctional enzyme (Rattus norvegicus), sequence (P07896 whole entry, looked up): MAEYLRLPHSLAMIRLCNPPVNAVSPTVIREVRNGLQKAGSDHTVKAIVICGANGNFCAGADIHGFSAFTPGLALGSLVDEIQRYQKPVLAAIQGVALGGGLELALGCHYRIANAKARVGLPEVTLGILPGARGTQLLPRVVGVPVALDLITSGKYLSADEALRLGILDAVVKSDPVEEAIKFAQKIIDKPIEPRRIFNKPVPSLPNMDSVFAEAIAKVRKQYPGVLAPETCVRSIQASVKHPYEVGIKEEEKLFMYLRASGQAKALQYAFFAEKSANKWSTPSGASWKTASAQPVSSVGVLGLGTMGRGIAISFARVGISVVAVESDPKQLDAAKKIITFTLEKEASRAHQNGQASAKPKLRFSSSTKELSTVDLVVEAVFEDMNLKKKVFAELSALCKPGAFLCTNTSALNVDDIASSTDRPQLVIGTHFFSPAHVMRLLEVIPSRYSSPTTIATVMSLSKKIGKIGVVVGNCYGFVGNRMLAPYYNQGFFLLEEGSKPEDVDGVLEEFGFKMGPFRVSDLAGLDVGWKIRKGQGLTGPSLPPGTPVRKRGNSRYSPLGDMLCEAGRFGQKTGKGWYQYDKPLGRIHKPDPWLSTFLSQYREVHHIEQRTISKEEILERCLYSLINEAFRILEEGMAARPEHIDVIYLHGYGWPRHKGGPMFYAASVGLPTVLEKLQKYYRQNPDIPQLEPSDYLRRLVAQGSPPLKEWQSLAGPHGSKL

ATP-citrate synthase [6] = target: T1, ATP-citrate synthase (Rattus norvegicus, UniProt P16638); assay: Inhibition against ATP-citrate lyase in liver; assay type: tissue-based
T1 sequence (P16638 whole entry): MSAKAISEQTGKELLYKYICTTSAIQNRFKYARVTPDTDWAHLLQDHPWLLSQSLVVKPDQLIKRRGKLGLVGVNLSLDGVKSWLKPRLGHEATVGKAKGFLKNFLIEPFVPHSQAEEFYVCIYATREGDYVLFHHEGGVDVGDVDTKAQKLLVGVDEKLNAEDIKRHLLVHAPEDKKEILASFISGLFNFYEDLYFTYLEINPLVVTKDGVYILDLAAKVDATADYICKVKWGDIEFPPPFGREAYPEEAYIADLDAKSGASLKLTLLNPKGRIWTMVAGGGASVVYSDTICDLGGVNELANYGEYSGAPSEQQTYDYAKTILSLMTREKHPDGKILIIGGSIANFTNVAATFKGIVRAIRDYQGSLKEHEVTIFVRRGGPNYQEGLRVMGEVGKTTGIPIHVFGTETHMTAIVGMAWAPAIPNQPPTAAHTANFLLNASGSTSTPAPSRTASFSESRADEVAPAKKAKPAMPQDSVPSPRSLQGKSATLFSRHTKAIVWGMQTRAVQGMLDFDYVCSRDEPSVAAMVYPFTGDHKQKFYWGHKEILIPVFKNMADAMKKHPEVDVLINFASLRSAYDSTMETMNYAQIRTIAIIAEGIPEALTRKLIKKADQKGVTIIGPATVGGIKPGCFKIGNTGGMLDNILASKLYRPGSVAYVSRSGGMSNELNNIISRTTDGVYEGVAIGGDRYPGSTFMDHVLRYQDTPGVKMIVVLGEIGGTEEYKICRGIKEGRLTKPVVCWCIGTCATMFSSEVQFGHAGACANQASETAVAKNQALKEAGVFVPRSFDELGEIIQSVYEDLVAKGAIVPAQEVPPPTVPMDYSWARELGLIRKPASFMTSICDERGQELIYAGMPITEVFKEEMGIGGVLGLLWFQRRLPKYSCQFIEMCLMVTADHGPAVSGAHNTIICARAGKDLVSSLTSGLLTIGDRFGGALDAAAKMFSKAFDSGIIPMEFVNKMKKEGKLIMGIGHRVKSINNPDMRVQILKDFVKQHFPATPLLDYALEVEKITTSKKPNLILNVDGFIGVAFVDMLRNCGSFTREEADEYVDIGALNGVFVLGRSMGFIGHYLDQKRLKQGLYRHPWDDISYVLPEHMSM
In short: (§3)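 Liver citrate lyase activity measured across varying concentrations of homologue. Ki (mM) determined from a Dixon plot.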

Rattus norvegicus [7] = species on record: Rattus norvegicus; assay: Inhibition of lipid synthesis, by incorporation of 3H20 into saponified fatty acids in cultured rat hepatocytes; assay type: functional; conditions: Hepatocyte, read-out: I50
In short: (§4)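 Cultured rat hepatocytes incubated with varying concentrations of homologue. 3H2O incorporation into saponified fatty acids and 3-β-hydroxysterols measured. I50 = concentration (mM) giving 50% inhibition.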

[8] = target: Peroxisomal bifunctional enzyme (Rattus norvegicus) (UniProt P07896); assay: Liver peroxisomal enoyl-CoA hydratase activity in rats
Rattus norvegicus [9] = species on record: Rattus norvegicus; assay: Percent inhibition of lipid synthesis by incorporation of 3H20 into saponified fatty acids in rat; assay type: functional; set-up: concentration or dose not given beside the values
In short: as §1

Rattus norvegicus [10] = species on record: Rattus norvegicus; assay: Inhibition of lipid synthesis, by incorporation of 3H20 into 3-beta-hydroxysterols in cultured rat hepatocytes; assay type: functional; conditions: Hepatocyte, read-out: I50
In short: as §4

Rattus norvegicus [11] = assay: Hypolipidemic activity in rats by evaluating the plasma triacylglycerol level at a dose of 10 mg/kg for seven days; assay type: functional
In short: (§5)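 Male Lewis rats, 150–180 g, fed standard chow ad libitum. Compound given orally as a suspension in 1% aqueous tylose; controls received vehicle. Blood taken from the retrobulbar venous plexus 3 h after dosing. Plasma cholesterol and triacylglycerols measured spectrophotometrically with enzymatic kits.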

Rattus norvegicus [12] = assay: Hypolipidemic activity in rats by evaluating the plasma cholesterol level at a dose of 10 mg/kg for seven days; assay type: functional
In short: as §5

[13] = target: Enoyl-CoA hydratase (Rattus norvegicus) (UniProt P07896); assay: Liver peroxisomal enoyl-CoA hydratase activity in rats, at 0.00(w/w) in diet
Enoyl-CoA hydratase (Rattus norvegicus), sequence (P07896 whole entry): as the sequence (P07896 whole entry, looked up) above
In short: (§6)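 Hebrew University strain rats, 140–160 g, starved 48 h, then pair-refed for 3 consecutive nights a 15-g meal of high-carbohydrate fat-free powdered diet, with or without analogue mixed into the diet at the stated % (w/w). The morning after the last meal, 10 mCi 3H2O in saline given ip; rats killed 1 h later. Readouts: liver lipid 3H2O incorporation, plasma lipids, peroxisomal enoyl-CoA hydratase, CN-insensitive palmitoyl-CoA oxidation. Mean ± SD, n = 4.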

Rattus norvegicus [14] = species on record: Rattus norvegicus; assay: Hypolipidemic activity in rats by evaluating the plasma triacylglycerol level at 0.15 (% w/w)in diet; assay type: functional
In short: as §6

Rattus norvegicus [15] = species on record: Rattus norvegicus; assay: Hypolipidemic activity in rats by evaluating the plasma cholesterol level at 0.15 dose (% w/w) in diet; assay type: functional
In short: as §6

Rattus norvegicus [16] = species on record: Rattus norvegicus; assay: Hypolipidemic activity in rats by evaluating the plasma triacylglycerol level at 0.00 (% w/w)in diet; assay type: functional
In short: as §6

Rattus norvegicus [17] = species on record: Rattus norvegicus; assay: Inhibition of lipid synthesis, evaluated by incorporation of 3H20 at 0.15(w/w) into liver cholesterol in rat; assay type: functional
Rattus norvegicus [18] = species on record: Rattus norvegicus; assay: Inhibition of lipid synthesis, evaluated by incorporation of 3H20 at 0.00(w/w) into liver saponified fatty acids in rat; assay type: functional
Rattus norvegicus [19] = species on record: Rattus norvegicus; assay: Hypolipidemic activity in rats by evaluating the plasma cholesterol level at 0.30 dose (% w/w) in diet; assay type: functional
In short: as §6

Rattus norvegicus [20] = species on record: Rattus norvegicus; assay: Inhibition of lipid synthesis, evaluated by incorporation of 3H20 at 0.00(w/w) into liver cholesterol in rat; assay type: functional
Rattus norvegicus [21] = species on record: Rattus norvegicus; assay: Inhibition of lipid synthesis, evaluated by incorporation of 3H20 at 0.30(w/w) into liver saponified fatty acids in rat; assay type: functional
Rattus norvegicus [22] = species on record: Rattus norvegicus; assay: Inhibition of lipid synthesis, evaluated by incorporation of 3H20 at 0.30(w/w) into liver cholesterol in rat; assay type: functional
[23] = target: Enoyl-CoA hydratase (Rattus norvegicus) (UniProt P07896); assay: Liver peroxisomal palmitoyl-CoA oxidation activity in rats, at 0.00(w/w) in diet
In short: as §6

[24] = target: Enoyl-CoA hydratase (Rattus norvegicus) (UniProt P07896); assay: Liver peroxisomal palmitoyl-CoA oxidation activity in rats, at 0.30(w/w) in diet
In short: as §6

Rattus norvegicus [25] = species on record: Rattus norvegicus; assay: Hypolipidemic activity in rats by evaluating the plasma triacylglycerol level at 0.30 (% w/w)in diet; assay type: functional
In short: as §6

[26] = target: Enoyl-CoA hydratase (Rattus norvegicus) (UniProt P07896); assay: Liver peroxisomal palmitoyl-CoA oxidation activity in rats, at 0.15(w/w) in diet
In short: as §6

Rattus norvegicus [27] = species on record: Rattus norvegicus; assay: Hypolipidemic activity in rats by evaluating the plasma cholesterol level at 0.00 dose (% w/w) in diet; assay type: functional
In short: as §6

Rattus norvegicus [28] = species on record: Rattus norvegicus; assay: Hypolipidemic activity in rats by evaluating the plasma cholesterol level at 0.1%(w/w) in diet for three days
ATP-citrate synthase [29] = target: T1, ATP-citrate synthase; assay: Inhibition against ATP-citrate lyase in rat liver.
In short: as §3

ATP-citrate synthase [30] = target: T1, ATP-citrate synthase; assay: Inhibition against ATP-citrate lyase in rat liver; assay type: tissue-based
In short: as §3

ATP-citrate synthase [31] = target: T1, ATP-citrate synthase; assay: Inhibition against ATP-citrate lyase in liver.; assay type: tissue-based
In short: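 Liver ATP-citrate lyase activity was followed across varying inhibitor concentrations, and Ki was derived from a Dixon plot. The methods otherwise refer to an earlier report.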

Activity (uM min-1 mg-1) [5]	Activity (uM min-1 mg-1) [8]	Structure (SMILES)	Incorporation (Rattus norvegicus [1])	residual activity (Rattus norvegicus [2])	Activity (Rattus norvegicus [4])	IC50 (Rattus norvegicus [7])	Fatty acid synthesis (% of untreated control) (Rattus norvegicus [9])	IC50 (Rattus norvegicus [10])	Hypolipidemic activity (Rattus norvegicus [11])	Activity (mg) (Rattus norvegicus [12])	other results
14		CC(C)(CCCC1CCC(CCCC(C)(C)CC(=O)O)CC1)CC(=O)O (stereo not given)	71%	79%	63%						Plasma cholesterol (Rattus norvegicus [28]): 42 mg %
	17.5	CC(C)(CCCCCCCCCCCCC(C)(C)CC(=O)O)CC(=O)O				150 µM	48%	150 µM	130%	73%	Ki (ATP-citrate synthase [6]): 46 µM
	5	CC(C)(CCCCCCCCCCCCCCC(C)(C)CC(=O)O)CC(=O)O				300 µM	113%	300 µM			Ki (ATP-citrate synthase [6]): 260 µM
4.5		CC(C)(C/C=C\c1ccc(/C=C\CC(C)(C)CC(=O)O)cc1)CC(=O)O	97%	72%	98%						Activity (Rattus norvegicus [3]): 47%
10.7	31	CC(C)(CCCCCCCCCCC(C)(C)CC(=O)O)CC(=O)O	40%	48%	49%	80 µM	29%	80 µM	111%	58%	Ki (ATP-citrate synthase [31]): 16 µM; Plasma cholesterol (Rattus norvegicus [28]): 32 mg %

Continued, compound first:

Structure (SMILES)	Activity (uM min-1 mg-1) [5]	Activity (uM min-1 mg-1) [8]	Incorporation (Rattus norvegicus [1])	residual activity (Rattus norvegicus [2])	Activity (Rattus norvegicus [4])	IC50 (Rattus norvegicus [7])	Fatty acid synthesis (% of untreated control) (Rattus norvegicus [9])	IC50 (Rattus norvegicus [10])	Hypolipidemic activity (Rattus norvegicus [11])	Activity (mg) (Rattus norvegicus [12])	other results
CC(C)(CCCc1ccc(CCCC(C)(C)CC(=O)O)cc1)CC(=O)O	12		65%	63%	84%						Activity (Rattus norvegicus [3]): 36%
CC(C)(CCCCCCCCCCCCCCCCC(C)(C)CC(=O)O)CC(=O)O		3.5				400 µM	158%	400 µM			Ki (ATP-citrate synthase [6]): 320 µM
CC(C)(CCCCCCCCCCCC(C)(C)CC(=O)O)CC(=O)O									113%	73%	
O=C(O)CC(CCCCCCCCCCC(CC(=O)O)(c1ccccc1)c1ccccc1)(c1ccccc1)c1ccccc1											Activity (umol/mg.of protein. min) (µmol/mg protein/min) [13]: 0.45; Activity (mg) (Rattus norvegicus [14]): 127%; Activity (mg) (Rattus norvegicus [15]): 70%; Activity (mg) (Rattus norvegicus [16]): 131%; Activity (umol/g.of liver 75.min) (Rattus norvegicus [17]): 4.3 µmol/g liver/75 min; Activity (umol/g.of liver 75.min) (Rattus norvegicus [18]): 118 µmol/g liver/75 min; Activity (mg) (Rattus norvegicus [19]): 58%; Activity (umol/g.of liver 75.min) (Rattus norvegicus [20]): 3.9 µmol/g liver/75 min; Activity (umol/g.of liver 75.min) (Rattus norvegicus [21]): 123 µmol/g liver/75 min; Activity (umol/g.of liver 75.min) (Rattus norvegicus [22]): 3.4 µmol/g liver/75 min; Activity (nmol/mg.of protein. min) (nmol/mg protein/min) [23]: 4.8; Activity (nmol/mg.of protein. min) (nmol/mg protein/min) [24]: 7.2; Activity (mg) (Rattus norvegicus [25]): 101%; Activity (nmol/mg.of protein. min) (nmol/mg protein/min) [26]: 4.4; Activity (mg) (Rattus norvegicus [27]): 70.5%
CC(C)(CCCCCCCCCC(C)(C)CC(=O)O)CC(=O)O									112%	72%	
CC(C)(CCCCCCCCC(C)(C)CC(=O)O)CC(=O)O		16.3				100 µM	66%	100 µM	126%	70%	Ki (ATP-citrate synthase [29]): 56 µM
CC(C)(C/C=C\c1ccc(/C=C/CC(C)(C)CC(=O)O)cc1)CC(=O)O	10.5		37%	50%	25%						Activity (Rattus norvegicus [3]): 37%
CC(C)(CCCCCCC(C)(C)CC(=O)O)CC(=O)O		7.5				300 µM	80%	200 µM			Ki (ATP-citrate synthase [30]): 310 µM
CC(C)(C/C=C/c1ccc(/C=C/CC(C)(C)CC(=O)O)cc1)CC(=O)O	18.6		57%	57%	41%						Activity (Rattus norvegicus [3]): 28%
